Screens from PubChem BioAssay.
Rows were chosen to be rich in hits. Some 1.3% of all compounds tested hit in one or more screens of this group.
Arr AP2 block = inhibitors of beta-arrestin/AP2 binding, primary screen, biochemical, GPCR trafficking, flow cytometry; beta-arrestin 1 C-terminal peptide binding to AP2 beta2-adaptin appendage (human); 340,000 tested, 0.31% active; FITC-arrestin peptide / GST-AP2 beads; AP2 beta2 appendage carries R879A mutation; AID 504490, 2011; inhibition, % at 10 µM;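 active means inhibition above a set limit, near 3 SD of compounds lacking own fluorescence, cut at about 54% in these data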
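test system = AP2 appendage R879A on GSH beads | buffer or medium = PBS plus Tween 20 (0.05%) and BSA (0.1%) | incubation = 12 min plus 1 h, RT | detection = bead flow cytometry, FITC channel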
PLC-beta3 inh = human PLC-beta3 inhibitors, primary screen, biochemical, fluorescence | Purified PLC-beta3, fluorogenic substrate | inhibition, % at 12.2 µM | 370,000 tested, 0.18% active | AID 720704, 2013; in the data active means inhibition above about 11%
Target sequence (Q01970 whole entry, looked up): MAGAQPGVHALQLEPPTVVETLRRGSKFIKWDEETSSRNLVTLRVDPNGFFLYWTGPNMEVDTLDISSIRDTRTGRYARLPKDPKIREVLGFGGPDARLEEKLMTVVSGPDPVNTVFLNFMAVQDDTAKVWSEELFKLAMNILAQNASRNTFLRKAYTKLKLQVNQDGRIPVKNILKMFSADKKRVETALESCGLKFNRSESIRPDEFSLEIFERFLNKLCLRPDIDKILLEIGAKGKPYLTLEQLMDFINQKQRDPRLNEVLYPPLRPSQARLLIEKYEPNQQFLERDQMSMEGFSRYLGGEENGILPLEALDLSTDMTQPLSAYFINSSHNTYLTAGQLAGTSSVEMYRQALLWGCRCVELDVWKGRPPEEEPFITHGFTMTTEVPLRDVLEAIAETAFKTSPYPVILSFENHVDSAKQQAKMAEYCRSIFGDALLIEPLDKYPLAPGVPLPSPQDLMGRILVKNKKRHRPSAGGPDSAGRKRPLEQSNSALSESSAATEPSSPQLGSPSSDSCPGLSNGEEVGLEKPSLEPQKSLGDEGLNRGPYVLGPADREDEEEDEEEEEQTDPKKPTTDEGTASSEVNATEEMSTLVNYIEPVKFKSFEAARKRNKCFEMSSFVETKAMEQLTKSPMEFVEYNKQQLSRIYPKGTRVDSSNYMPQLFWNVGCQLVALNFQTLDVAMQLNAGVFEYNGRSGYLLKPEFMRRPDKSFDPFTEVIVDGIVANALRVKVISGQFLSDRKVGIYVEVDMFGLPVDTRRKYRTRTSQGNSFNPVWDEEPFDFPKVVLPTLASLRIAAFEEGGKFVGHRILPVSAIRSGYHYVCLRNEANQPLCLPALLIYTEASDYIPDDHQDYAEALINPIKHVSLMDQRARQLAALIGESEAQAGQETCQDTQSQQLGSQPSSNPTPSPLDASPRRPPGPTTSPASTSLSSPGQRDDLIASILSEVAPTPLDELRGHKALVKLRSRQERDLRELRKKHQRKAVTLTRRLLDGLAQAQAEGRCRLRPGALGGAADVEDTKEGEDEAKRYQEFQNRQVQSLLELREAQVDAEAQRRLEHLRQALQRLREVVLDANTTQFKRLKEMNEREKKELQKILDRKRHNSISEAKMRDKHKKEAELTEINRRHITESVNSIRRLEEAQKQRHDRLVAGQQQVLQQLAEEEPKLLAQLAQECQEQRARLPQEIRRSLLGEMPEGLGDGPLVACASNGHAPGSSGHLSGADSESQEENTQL
PLC-gamma1 inh = PLC-gamma1 enzyme inhibitors, primary screen, biochemical, fluorescence, purified enzyme; 1-phosphatidylinositol 4,5-bisphosphate phosphodiesterase gamma-1 (Homo sapiens), P19174; fluorogenic substrate; inhibition, % at 12.2 µM; 370,000 tested, 0.84% active; in the data active means inhibition above about 9.5%
NTR1 ag = agonists of human NTR1, primary screen, imaging, U2OS cells, beta-arrestin-GFP, high content. Neurotensin receptor type 1 (Homo sapiens), P30989. 330,000 tested, 0.17% active. activation, % at 20 µM. NTR1-U2OS beta-arrestin-GFP spot imaging, agonist mode. AID 493036, 2011;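 active means activation at or above 40% of the spot to cytoplasm intensity ratio, with at least 20 cells analyzed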
Arr-AP2 CP1 = inhibitors of arrestin peptide binding to AP2, confirmation, biochemical, cherry pick 1, flow cytometry beads; inhibition, % at 10 µM; 1,300 tested, 2% active; shares compounds with Arr AP2 block; GST-AP2 beads, FITC arrestin peptide binding; GST-fused beta2-adaptin appendage, R879A mutant;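 active means inhibition above a set limit, roughly 3 SD of non-fluorescent compound noise, cut at about 38% in these data; inactive means inhibition at or below that limit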;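 further: loss of bead fluorescence from 50 nM FITC arrestin peptide bound to appendage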
GST GSH counter = GST-fluorescein capture on glutathione beads, confirmation, artefact control for arrestin-AP2 inhibitor project, biochemical, cherry pick 1, flow cytometry | 1,300 tested, 2% active | AID 588338, 2011 | shares compounds with Arr AP2 block | inhibition, % at 10 µM | GST-fluorescein binding to GSH beads, fluorescence, counter-screen;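 active means inhibition above 50%, about 3 SD of the inhibition seen with non-fluorescent compounds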;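 further: fluorescein maleimide labelled GST captured on 4 micron glutathione beads; higher means more loss of bead fluorescence from quenching or blocked binding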
Each line names hits and unclear results; the compound was inactive in the other large screens (follow-up assays come after a bar, where shown).

CCOC(=O)C1=C(COC(=O)COc2ccccc2C(C)C)NC(=O)NC1C (stereo not drawn)	Arr AP2 block 61 | Arr-AP2 CP1 inactive | GST GSH counter inactive
CC(=O)c1ccc(NC(=O)C2C3C=CC(C3=C(c3ccccc3)c3ccccc3)C2C(=O)O)cc1 (stereo not drawn)	Arr AP2 block 55.8 | Arr-AP2 CP1 inactive | GST GSH counter inactive
CNC(=S)N1CCN(c2c(F)cc3c(=O)c(C(=O)O)cn(C4CC4)c3c2OC)CC1C (stereo not drawn)	Arr AP2 block 68.2 | Arr-AP2 CP1 inactive | GST GSH counter inactive
Nc1cccc2c(O)cc(S(=O)(=O)O)cc12	none (no result: PLC-beta3 inh, PLC-gamma1 inh, NTR1 ag)
CCOC(=O)CC[C@@]1(C(=O)OCC)C[C@@H](CC(=O)NCc2ccc(C)o2)C(=O)N2CCCC=C21	none (no result: Arr AP2 block, NTR1 ag)
CCc1ccc(C(CNC(=O)c2ccc3c(=O)n(-c4ccccc4F)c(=S)[nH]c3c2)N(C)C)cc1 (stereo not drawn)	Arr AP2 block 58 | Arr-AP2 CP1 inactive | GST GSH counter inactive
CC(=O)c1cc(-c2cccc(C#N)c2)c(=O)n2c1CCC2	none (no result: Arr AP2 block, NTR1 ag)
Cc1onc(-c2ccccc2)c1C(=O)N1CCN(C(=O)C(=O)c2cccc(C(F)(F)F)c2)CC1	none (no result: Arr AP2 block, NTR1 ag)
Nc1[nH]c2cc(C(F)(F)F)ccc2c1C(=O)NCc1ccc(F)cc1	none (no result: Arr AP2 block, NTR1 ag)
Cc1[nH]c2ccccc2c1-c1csc(NC(=O)CN2CCOCC2)n1	Arr AP2 block 56.7 | Arr-AP2 CP1 inactive | GST GSH counter inactive
Cc1cc(C)cc(N(CC(=O)Nc2cccc(C)c2C)S(=O)(=O)c2c(C)[nH]c(=O)[nH]c2=O)c1	none
Cc1ccccc1C1CCC2(CCC(=O)N2CC[C@@H](O)c2ccccc2)CC1 (stereo partly drawn)	none (no result: Arr AP2 block, NTR1 ag)
COc1ccc(-c2cc(-c3nnc4sc(-c5cccs5)nn34)[nH]n2)cc1	none (no result: Arr AP2 block, NTR1 ag)
COC(=O)[C@]12C[C@H](CC(=O)NCCCN3CCCC3=O)C(=O)N(Cc3cccc4ccccc34)C1=C[C@H](COCc1ccccc1)O[C@@H]2C	none (no result: Arr AP2 block, NTR1 ag)
CC1C(c2ccccc2)=[N+]([O-])C2(CCCCC2)N1O (stereo not drawn)	Arr AP2 block 74 | Arr-AP2 CP1 inactive | GST GSH counter inactive
COc1ccc(-c2cc(C(=O)Nc3c(C)n(C)n(-c4ccccc4)c3=O)c3ccccc3n2)cc1OC	Arr AP2 block 56.5 | Arr-AP2 CP1 inactive | GST GSH counter inactive
FC(F)(F)c1ccc(Cl)c(CN2CCN(c3ncc(Cc4ccccc4)cn3)CC2)c1	none (no result: Arr AP2 block, NTR1 ag)
O=C1NC(=S)S/C1=C\c1ccc(SCc2ccco2)o1	none (no result: PLC-beta3 inh, PLC-gamma1 inh, NTR1 ag)
CCOC(=O)C1=C(COC(=O)CCOc2cccc(C)c2)NC(=O)NC1C (stereo not drawn)	none | Arr-AP2 CP1 inactive | GST GSH counter inactive
COc1ccc(/C=N/N=C2\SC(CC(=O)O)C(=O)N2c2ccccc2)cc1 (stereo not drawn)	none
CCOC(=O)C1=C(COC(=O)COc2ccc(OCC)cc2)NC(=O)NC1C (stereo not drawn)	none | Arr-AP2 CP1 inactive | GST GSH counter inactive
COc1cc(/C=C/C(=O)O)ccc1OS(=O)(=O)c1cc(Br)ccc1C	Arr AP2 block 56 | Arr-AP2 CP1 inactive | GST GSH counter inactive
CCOC(=O)C1=C(COC(=O)c2cccc(Br)c2)NC(=O)NC1C (stereo not drawn)	none
C#CCNC(=O)C[C@H]1C(=O)N(Cc2ccc(OC)cc2)C2=CCCCC[C@@]21C(=O)OC	none (no result: Arr AP2 block, NTR1 ag)
Cc1ccc(Cn2nnc3c2-c2cc(F)ccc2S(=O)(=O)N(C(C)(C)C)C3)cc1	none (no result: Arr AP2 block, NTR1 ag)
Cn1c(=O)c2cc(S(=O)(=O)N3CCN(CCO)CC3)ccc2n(C)c1=O	none (no result: Arr AP2 block, NTR1 ag)
COc1ccc(OCC(=O)NS(=O)(=O)c2ccc(Cl)cc2)cc1	none
Clc1ccc(Cl)c2sc(N3CCCC3)nc12	none
Cn1c(N)c(C(=O)COC(=O)c2ccc(OC(F)F)cc2)c(=O)n(C)c1=O	none | Arr-AP2 CP1 inactive | GST GSH counter inactive
Cc1ccc(S(=O)(=O)CCc2nnc(NC(=O)C3CCCCC3)s2)cc1	none
COc1ccccc1CNC(=O)CSc1n[nH]c(N)n1	none
COc1ccc(CCn2c(C3CCCCC3)nc3c(c(=O)c4ccccc4n3C)c2=O)cc1	none
COc1ccc2c(c1)Sc1ccc(Cl)cc1N2	none (no result: Arr AP2 block, NTR1 ag)
Nc1nn(-c2ccccc2)c(N)c1N=Nc1ccccc1F	Arr AP2 block 56.2 | Arr-AP2 CP1 inactive | GST GSH counter inactive
CCCC[C@H]1C2CC(OC(=O)Nc3cccc(C(F)(F)F)c3)C(C2)[C@H]2CCCCN21 (stereo partly drawn)	none (no result: Arr AP2 block, NTR1 ag)
Cn1c(SCC(=O)NC2CCCCC2)nnc1-c1ccncc1	none
Cn1nc(C(=O)N2CCCC2)c2ccccc2c1=O	none
CC(C)(C)c1ccc(-c2nnc(SCC(=O)Nc3ccc4c(c3)OCCO4)n2-c2ccc(Cl)cc2)cc1	none (no result: Arr AP2 block, NTR1 ag)
CN1CC=C(c2ccc(C(F)(F)F)cc2)N(c2ccccc2)C1=O	none (no result: Arr AP2 block, NTR1 ag)
COc1cc(-c2c(C(C)=O)c(C)nc3c2C(=O)c2ccccc2-3)cc(OC)c1OC	Arr AP2 block 59 | Arr-AP2 CP1 inactive | GST GSH counter inactive
CCOc1cc(CNc2ccc(N3CCCC3)cc2)cc(Cl)c1OC	Arr AP2 block 55 | Arr-AP2 CP1 inactive | GST GSH counter inactive
O=C(C1CCCN(S(=O)(=O)c2cccc3ccccc23)C1)N1CCN(Cc2ccccc2)CC1 (stereo not drawn)	none (no result: Arr AP2 block, NTR1 ag)
O=C(c1ccc(S(=O)(=O)NCc2ccco2)cc1)N1CCN(Cc2ccccc2F)CC1	none | Arr-AP2 CP1 inactive | GST GSH counter inactive
CCOC(=O)C1=C(COC(=O)CCOc2cc(C)ccc2C)NC(=O)NC1C (stereo not drawn)	none | Arr-AP2 CP1 inactive | GST GSH counter inactive
CC(=O)CC(=O)Nc1ccc(C(N)=O)cc1	none | Arr-AP2 CP1 inactive | GST GSH counter inactive
CCN(C(=O)COC(=O)c1ccc(Sc2ncn[nH]2)c([N+](=O)[O-])c1)c1ccccc1C	none (no result: Arr AP2 block, NTR1 ag)
Cn1c(N)c(C(=O)COC(=O)c2ccco2)c(=O)n(C)c1=O	none | Arr-AP2 CP1 inactive | GST GSH counter inactive
CCOC(=O)C1=C(COC(=O)COc2cccc(C)c2C)NC(=O)NC1C (stereo not drawn)	none | Arr-AP2 CP1 inactive | GST GSH counter inactive
